Laboratory results published in PMC3285107 (ACS medicinal chemistry letters, 2012).
“Also recorded” adds a separate entry of the source. Values belong to the compound of their own block, whether it stands above or below them.

What was measured:
Aqueous solubility = type: physicochemical; conditions: result in words
[1] = tested on: M3 muscarinic receptors in HEK293T cells; assay: Carbachol-stimulated Ca2+ transient; type: cell-based; conditions: compound 10 μM, carbachol 10 nM, HEK cells with human M3 receptor
In short: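 HEK-293 cells stably expressing human M3 muscarinic receptor, plated overnight, then loaded with Fluo4-NW for 30 min at 37 °C. Test compound added at 10 μM (1% DMSO). After […] minutes, baseline fluorescence read on a plate reader. Carbachol (10 nM final) injected, and the rise in intracellular Ca2+ expressed as percentage of baseline Ca2+ level.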

RGS4 = assay: FCPIA: inhibition of Gαo binding to RGS4; conditions: for activity at RGS4: result in words
In short: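 Primary FCPIA screen for inhibition of Gαo binding to RGS4, run in parallel against RGS8, its closest sequence relative, to assess selectivity. IC50 values are averages of two independent experiments. Calculated ΔpIC50 mean error: 0.2 for RGS4, 0.14 for RGS8.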

cysteine protease papain = conditions: result in words; cited from earlier work

RGS4, sequence (P49798 whole entry): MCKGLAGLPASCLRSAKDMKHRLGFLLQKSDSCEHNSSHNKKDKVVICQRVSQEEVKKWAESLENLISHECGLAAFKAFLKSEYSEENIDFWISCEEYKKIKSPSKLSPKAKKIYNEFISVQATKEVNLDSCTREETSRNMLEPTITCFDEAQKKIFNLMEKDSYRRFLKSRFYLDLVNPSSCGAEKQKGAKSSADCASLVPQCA

Compound: CCCCn1c(=O)sn(CC)c1=O [11b]
aqueous solubility (Aqueous solubility): high solubility; also recorded: excellent aqueous solubility
effect on carbachol-induced Ca2+ transient [1]: no effect; also recorded: no calcium transient

selectivity for RGS4 versus RGS8 (RGS4): > 1000 fold
Compound: Cc1ccc(-n2sc(=O)n(Cc3cccc(Cl)c3)c2=O)cc1 [compound 5]

selectivity for RGS4 versus RGS8 (RGS4): > 1000 fold
Compound: COc1ccc(Cn2c(=O)sn(-c3ccc(C)cc3)c2=O)cc1 [compound 7]

selectivity for RGS4 versus RGS8 (RGS4): near three orders of magnitude
Compound: Cc1ccc(Cn2sc(=O)n(Cc3ccccc3)c2=O)cc1 [2i]

selectivity for RGS4 versus RGS8 (RGS4): > 600 fold
aqueous solubility (Aqueous solubility): further improved solubility
Compound: CCn1sc(=O)n(CCOC)c1=O [compound 13]
effect on carbachol-induced Ca2+ transient [1]: no effect

Compound: Cc1ccc(-n2sc(=O)n(Cc3ccc(F)cc3)c2=O)cc1 [1a]
inhibition of papain (cysteine protease papain): failing to inhibit
effect on carbachol-induced Ca2+ transient [1]: nearly completely abolished

selectivity for RGS4 versus RGS8 (RGS4): > 1000 fold
Compound: Cc1ccc(Cn2c(=O)sn(-c3ccc(C)cc3)c2=O)cc1 [compound 4]

selectivity for RGS4 versus RGS8 (RGS4): > 1000 fold
Compound: Cc1ccc(-n2sc(=O)n(Cc3ccc(Cl)cc3)c2=O)cc1 [compound 3]

activity at RGS4 (RGS4): neither 14 or 15 displayed activity
Compound: Cc1ccc(CN2C(=O)CN(c3ccc(C)cc3)C2=O)cc1 [compound 14]

selectivity for RGS4 versus RGS8 (RGS4): near three orders of magnitude
Compound: Cc1ccc(Cn2sc(=O)n(Cc3ccc(F)cc3)c2=O)cc1 [1i]

activity at RGS4 (RGS4): neither 14 or 15 displayed activity
Compound: Cc1ccc(C2=CC(=O)N(Cc3ccccc3)C2=O)cc1 [compound 15]
